Most compounds without a hit are left out; they make up all but 4.1% or so of the library.
SMARCA2 activ: SMARCA2 (BRM) function activators, primary screen, cell-based, luminescence, high throughput. MG213 cells, MMTV-luciferase reporter, dexamethasone, overnight. activation, % at 9.1 µM. 370,000 compounds, 1% hits. AID 652017, 2013; in the data active means activation above about 7.8%;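 further: 0% = vehicle wells and 100% = reference activator wells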
MC4R antagonist: MC4R antagonists of cAMP signaling, primary screen, cell-based, TR-FRET, antagonist arm of biased-ligand search; inhibition, % at 6.5 µM; 360,000 compounds, 0.48% hits; MC4R-expressing cells, MTII-stimulated cAMP, LANCE TR-FRET; AID 540295, 2011; Melanocortin receptor 4 (Homo sapiens), P32245;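 active means inhibition above its plate's cutoff, the mean of tested wells on that plate plus 3 SD, cut at about 29% in these data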;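 further: 0% = Melanotan II alone and 100% = Melanotan II plus saturating MCL0020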
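System: U2OS-MC4R stable cell line; Technique: Eu-cAMP/anti-cAMP TR-FRET, emission 671 nm; Repeats: single well per compound; Also added: Melanotan II; Dosing: one concentration, 6.5 µM nominal; Schedule: 30-min compound, 1-h challenge, 1-h detection, room temperature.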
ATG4B inhibitor: ATG4B protease inhibitors, primary screen, biochemical, fluorescence, uHTS | Cysteine protease ATG4B (Homo sapiens), Q9Y4P1 | 340,000 compounds, 0.51% hits | ATG4B cleavage of LC3-PLA2, NBD-HPC fluorescence, 1 h | AID 504462, 2011 | inhibition, % at 8.33 µM; in the data active means inhibition above about 40%
Target sequence (Q9Y4P1 whole entry, looked up): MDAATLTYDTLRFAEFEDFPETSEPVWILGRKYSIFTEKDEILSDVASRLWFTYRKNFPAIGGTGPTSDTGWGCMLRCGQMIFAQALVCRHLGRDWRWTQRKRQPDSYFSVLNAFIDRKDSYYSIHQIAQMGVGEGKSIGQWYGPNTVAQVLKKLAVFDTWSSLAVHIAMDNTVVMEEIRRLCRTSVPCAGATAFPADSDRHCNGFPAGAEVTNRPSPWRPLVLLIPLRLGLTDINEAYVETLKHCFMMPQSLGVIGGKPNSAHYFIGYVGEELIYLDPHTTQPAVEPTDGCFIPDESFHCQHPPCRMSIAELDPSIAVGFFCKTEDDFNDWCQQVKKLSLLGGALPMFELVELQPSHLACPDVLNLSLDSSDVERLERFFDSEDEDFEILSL
MPTP inh: mitochondrial permeability transition pore inhibitors, primary screen, biochemical, isolated mouse mitochondria, absorbance; Ca2+ swelling absorbance, 30 min; inhibition, % at 10 µM; 360,000 compounds, 1.4% hits; AID 602449, 2012;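 active means inhibition of 50% or more, scaled per plate between neutral and stimulator controls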;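 further: 0% = DMSO wells given calcium and 100% = 1 mM EGTA wells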
MC4R ag barr: MC4R agonists recruiting beta-arrestin, primary screen, cell-based, luminescence, agonist arm of biased-ligand search; U2OS MC4R beta-arrestin complementation; percent of melanotan II response, DMSO zero; AID 540308, 2011; 360,000 compounds, 0.98% hits; activation, % at 8.9 µM;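 active means activation above a per-plate cutoff, the mean activation of sample wells on that plate plus 3 SD, cut at about 8% in these data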
MPTP counter: fluorescence retest of MPTP screen hits in isolated mitochondria, single concentration. inhibition, % at 10 µM. shares compounds with MPTP inh. 5,000 compounds, 78% hits. membrane potential, Rhodamine 123 fluorescence; in the data active means inhibition above about 22%;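 further: 0% = DMSO vehicle and 100% = positive control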
MPTP abs DR: mitochondrial permeability transition pore inhibitors, dose response, biochemical, absorbance, uHTS hits; shares compounds with MPTP inh; isolated mitochondria swelling; IC50, µM; 780 compounds, 58% hits; in the data active means IC50 below about 20 µM
MPTP counter DR: fluorescent counter-screen in isolated mitochondria, dose response, counter-screen for MPTP inhibitor project, biochemical, fluorescence, uHTS hits; shares compounds with MPTP inh; isolated mitochondria counterscreen, fluorescence read-out; IC50, µM; 780 compounds, 49% hits; AID 651564, 2012; in the data active means IC50 below about 80 µM
Starred values were filed as active, the others as inactive; nt = not tested or not shown.

SMILES	SMARCA2 activ	MC4R antagonist	ATG4B inhibitor	MPTP inh	MC4R ag barr	MPTP counter	others
Nn1c(SCC(=O)Nc2ccc(C(=O)O)cc2)nnc1-c1ccco1	0	nt	nt	nt	nt	nt
COc1ccc(CCN2C(=O)CSC2=Nc2ccc(C(C)C)cc2)cc1OC	-8	16	-4	90*	-1	94*
CC1CCN(S(=O)(=O)c2nnc(NC(=O)c3cccc([N+](=O)[O-])c3)s2)CC1	nt	-5	11	82*	-2	42*
CCc1sc(C(=O)Nc2nc(-c3ccccn3)cs2)cc1C	nt	-8	10	68*	-2	-14
CCc1nc(SCC(=O)c2ccc3c(c2)OCCO3)c2ccccc2n1	0	-1	10	4	0	nt
Cc1nn(-c2ccccc2)c(N2CCCC2)c1/C=N/NC(=O)c1cc2ccccc2cc1O	2	6	6	97*	-2	70*
Cc1cc(N2CCCC2=O)cc(C)c1S(=O)(=O)NCCOc1ccc(C(C)(C)C)cc1	-6	1	-23	105*	-1	99*
CCOC(=O)c1sc(NC(=O)CCN2CCC(C)CC2)c(C(=O)OCC)c1C	6	19	-4	0	-1	nt
COC(=O)C1CN(Cc2ccccc2)CCS(=O)(=O)N1Cc1cn(Cc2ccccc2Br)nn1 (centres undefined)	-3	nt	nt	nt	nt	nt
CC1CCCN(CCC(=O)c2ccc(Br)cc2)C1 (centres undefined)	1	11	-1	114*	-1	5	MPTP abs DR=5.7*;MPTP counter DR=>80
O=C(O)C1CC=CCC1C(=O)N1CCN(c2nc(-c3ccccc3)c3ccccc3n2)CC1 (centres undefined)	1	16	10	83*	0	-11	MPTP abs DR=10*;MPTP counter DR=>80
CC1CCCN(c2cccc3c2S(=O)(=O)N([C@H](C)c2ccccc2)C[C@@H](COCc2ccccc2)O3)C1 (some centres undefined)	-4	nt	nt	nt	nt	nt
CCc1ccc(C2C(C#N)=C(N)SC(N)=C2C#N)s1	nt	-3	0	77*	0	56*
O=S(=O)(Nc1nc2ccccc2nc1N1CCN(c2ccccc2)CC1)c1ccc(F)cc1	-2	4	28	79*	3	72*
S=c1[nH]nc(-c2ccccn2)n1/N=C/c1ccco1	-1	9	-1	1	2	nt
CN(Cc1ccc(F)cc1)C(=O)CN1C(=O)C2(OCCCO2)c2ccccc21	-3	nt	nt	nt	nt	nt
CCn1c2ccccc2c2cc([N+](=O)[O-])ccc21	-2	-2	-3	1	-1	nt
COc1ccc(Cn2cc(COC(=O)Nc3ccc(F)cc3)nn2)cc1	-4	nt	nt	nt	nt	nt
COC(=O)c1ccc(/C(O)=C(\C#N)c2nc3ccccc3s2)cc1	4	-13	4	74*	0	53*
O=[N+]([O-])c1cc(Cl)cc(/C=N/Nc2nc3ccccc3s2)c1O	0	-8	12	78*	0	78*
COC(=O)[C@]12C[C@H](CC(=O)NCCc3ccccc3OC)C(=O)N(CCC3=CCCCC3)C1=C[C@H](C(C)C)O[C@@H]2C1CC1	-3	nt	nt	nt	nt	nt
O=c1/c(=C/c2ccc(O)c([N+](=O)[O-])c2)sc2nc3ccccc3n12	-1	2	5	66*	1	30*
C=C(C)COc1ccc(-c2nc(N)nc(C)c2Oc2ccccc2OC)c(O)c1	0	5	-10	0	1	nt
O=C(Nc1ccccc1)OCCN1C(=O)CCC12CCC(c1ccc(Cl)cc1)CC2 (centres undefined)	-2	nt	nt	nt	nt	nt
Cc1cc(N/N=C/c2ccccc2O)c2ccccc2n1	6	-4	-14	13	0	nt

Source: PubChem (several laboratories)
